Series [1] can be described thus: Cell cycle arrest in human 786-0 cells assessed as accumulation at S phase at 6.25 uM after 24 hrs by propidium iodide staining-based flow cytometry (Rvb=12.6+/-0.7%). In kind it is functional. The procedure, abridged: (§1)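 786-0 cells seeded at 3×10^4 cells/mL and grown 24 h, then serum-starved 24 h to synchronise. Treated in DMSO/RPMI for 24 h alongside DMSO vehicle and colchicine control. 1×10^5 cells in PBS were stained with propidium iodide for 20 min in the dark at room temperature, then analysed by flow cytometry. Results are mean ± standard error % cells from three experiments in triplicate; ANOVA/Tukey.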
Background: Flow cytometry measures light scatter and fluorescence of single cells or particles in a stream.

The subject of series [2] is Human alphaherpesvirus 1. As to the kind of experiment: Antiviral activity against Herpes simplex type I KOS. In kind it is functional. Particulars: Human alphaherpesvirus 1, KOS.
Series [3] has as its system 786-0. Nature of the series: Induction of apoptosis in human 786-0 cells assessed as late apoptotic or necrotic cells at 25 uM after 18 hrs by 7-AAD staining based flow cytometry. Type of series: functional. Summed up:
(§2)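 786-0 cells seeded at 3×10^4 cells/mL and grown 24 h at 37 °C under 5% CO2. Exposed to 25 µM in DMSO/RPMI for 15, 18 or 24 h against DMSO vehicle. Results are mean ± standard error from three experiments in triplicate.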

Series [4] can be described thus: Cell cycle arrest in human 786-0 cells assessed as accumulation at G2/M phase at 6.25 uM after 24 hrs by propidium iodide staining-based flow cytometry (Rvb=36.5+/-1.1%). Type of series: functional. The procedure, abridged:
as §1

Series [5] in a line: Cell cycle arrest in human 786-0 cells assessed as accumulation at G1 phase at 6.25 uM after 24 hrs by propidium iodide staining-based flow cytometry (Rvb=47.1+/-1%). Type of series: functional. The procedure, abridged:
as §1

Series [6] is described as follows: Cytotoxicity against human 786-0 cells after 48 hrs by SRB assay. To be noted: 786-0, 48 h. Type of series: functional. Summed up:
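Sulforhodamine B assay in RPMI 1640 with 5% FBS. Triplicate exposures to 0.25–250 µg/mL in DMSO/RPMI for 48 h at 37 °C under 5% CO2. T0 and treated plates were fixed with 50% TCA and absorbance read at 540 nm. Parameters: TGI is total growth inhibition; LC50 is the concentration killing 50% of cells. Doxorubicin served as control.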
(In general: Sulforhodamine B stains cellular protein and so reports cell mass.)

For series [7], the system named is 786-0. As to the kind of experiment: Induction of apoptosis in human 786-0 cells assessed as necrotic cells at 25 uM after 15 hrs by Annexin V/7-AAD staining based flow cytometry. Type of series: functional. Summed up: as §2
Series [8] in a line: Cytotoxicity against African green monkey Vero cells after 48 hrs by SRB assay. Type of series: toxicity, cell-based. To be noted: chlorocebus sabaeus. Summed up:
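Vero (ATCC CCL81) cells grown in DMEM with 10% FBS and gentamicin at 37°C, 5% CO2. Cells exposed in triplicate to 1000, 500, 100, 10, 1 and 0.1 µg/mL, with untreated cells as control. Viability read by sulforhodamine B colorimetry. CC50 is the concentration giving 50% cytotoxicity.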

Series [9] in a line: Antiproliferative activity against human NCI-H460 cells after 48 hrs by SRB assay. Type of series: functional. Particulars: NCI-H460, 48 h. The procedure, abridged: (§3)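 Cells grown in RPMI 1640 with 5% FBS, with penicillin/streptomycin in experimental cultures. Exposed in triplicate to 0.25, 2.5, 25 and 250 µg/mL in DMSO/RPMI for 48 h at 37 °C under 5% CO2. Plates were TCA-fixed before (T0) and after treatment, then stained with sulforhodamine B and read at 540 nm. GI50 was obtained by non-linear regression against untreated growth. Doxorubicin served as positive control.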

Series [10] concerns 786-0. As to the kind of experiment: Induction of apoptosis in human 786-0 cells assessed as necrotic cells at 25 uM after 24 hrs by Annexin V/7-AAD staining based flow cytometry. Type of series: functional. Summed up: as §2
A short description of series [11]: Cell cycle arrest in human 786-0 cells assessed as accumulation at G1 phase at 12.5 uM after 24 hrs by propidium iodide staining-based flow cytometry (Rvb=47.1+/-1%). Type of series: functional. The procedure, abridged:
as §1

Series [12] is described as follows: Antiproliferative activity against human NCI/ADR-RES cells after 48 hrs by SRB assay. In kind it is functional. The procedure, abridged:
as §3

Series [13] has as its system 786-0. As to the kind of experiment: Induction of apoptosis in human 786-0 cells assessed as late apoptotic or necrotic cells at 25 uM after 15 hrs by 7-AAD staining based flow cytometry. Type of series: functional. Summed up: as §2
Series [14] can be described thus: Cell cycle arrest in human 786-0 cells assessed as accumulation at G2/M phase at 12.5 uM after 24 hrs by propidium iodide staining-based flow cytometry (Rvb=36.5+/-1.1%). In kind it is functional. Summed up: as §1
A short description of series [15]: Cell cycle arrest in human 786-0 cells assessed as accumulation at S phase at 12.5 uM after 24 hrs by propidium iodide staining-based flow cytometry (Rvb=12.6+/-0.7%). Type of series: functional. The procedure, abridged:
as §1

A short description of series [16]: Cell cycle arrest in human 786-0 cells assessed as accumulation at sub-G1 phase at 6.25 uM after 24 hrs by propidium iodide staining-based flow cytometry (Rvb=3.7+/-0.9%). Type of series: functional. The procedure, abridged: as §1
Series [17] is described as follows: Selectivity index, ratio of CC50 for Herpes simplex type I KOS infected African green monkey Vero cells to EC50 for Herpes simplex virus type 1 KOS. To be noted: Herpes simplex virus type 1 KOS infected Vero cells, read-out: Ratio CC50/EC50. In kind it is toxicity, cell-based. The procedure, abridged:
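SI calculated as CC50/EC50. CC50 is the 50% cytotoxic concentration on Vero cells by sulforhodamine B, tested in triplicate from 0.1 to 1000 µg/mL. EC50 is the concentration protecting 50% of cells against HSV-1, with acyclovir as HSV-1 standard and drug-free cells as control.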

The nature of series [18]: Antiproliferative activity against human 786-0 cells after 48 hrs by SRB assay. Particulars: 786-0, 48 h. In kind it is functional. Summed up:
as §3

Series [19] can be described thus: Antiproliferative activity against human MCF7 cells after 48 hrs by SRB assay. Particulars: MCF7, 48 h. In kind it is functional. Summed up: as §3
For series [20], the system named is 786-0. As to the kind of experiment: Induction of apoptosis in human 786-0 cells assessed as late apoptotic or necrotic cells at 25 uM after 24 hrs by 7-AAD staining based flow cytometry. In kind it is functional. Summed up: as §2
A short description of series [21]: Cell cycle arrest in human 786-0 cells assessed as accumulation at sub-G1 phase at 12.5 uM after 24 hrs by propidium iodide staining-based flow cytometry (Rvb=3.7+/-0.9%). Type of series: functional. Summed up:
as §1

Series [22] can be described thus: Antiproliferative activity against human OVCAR3 cells after 48 hrs by SRB assay. In kind it is functional. To be noted: OVCAR-3, 48 h. The procedure, abridged: as §3
Series [23] can be described thus: Antiproliferative activity against human HT-29 cells after 48 hrs by SRB assay. Type of series: functional. To be noted: HT-29, 48 h. Summed up: as §3
In series [24] the test system is 786-0. As to the kind of experiment: Induction of apoptosis in human 786-0 cells assessed as necrotic cells at 25 uM after 18 hrs by Annexin V/7-AAD staining based flow cytometry. Type of series: functional. Summed up: as §2
The nature of series [25]: Cell cycle arrest in human 786-0 cells assessed as accumulation at sub-G1 phase at 1.25 uM after 24 hrs by propidium iodide staining-based flow cytometry (Rvb=3.7+/-0.9%). In kind it is functional. The procedure, abridged:
as §1

A short description of series [26]: Cell cycle arrest in human 786-0 cells assessed as accumulation at G2/M phase at 1.25 uM after 24 hrs by propidium iodide staining-based flow cytometry (Rvb=36.5+/-1.1%). Type of series: functional. Summed up:
as §1

Series [27] can be described thus: Cell cycle arrest in human 786-0 cells assessed as accumulation at S phase at 1.25 uM after 24 hrs by propidium iodide staining-based flow cytometry (Rvb=12.6+/-0.7%). In kind it is functional. Summed up:
as §1

Series [28] can be described thus: Cell cycle arrest in human 786-0 cells assessed as accumulation at G1 phase at 1.25 uM after 24 hrs by propidium iodide staining-based flow cytometry (Rvb=47.1+/-1%). Type of series: functional. Summed up:
as §1

The nature of series [29]: Antiproliferative activity against human UACC62 cells after 48 hrs by SRB assay. Particulars: UACC-62, 48 h. Type of series: functional. The procedure, abridged: as §3
Series [30] can be described thus: Antiproliferative activity against human PC3 cells after 48 hrs by SRB assay. In kind it is functional. Particulars: PC-3, 48 h. Summed up: as §3
Series [31] can be described thus: Antiproliferative activity against human U251 cells after 48 hrs by SRB assay. Particulars: U-251, 48 h. In kind it is functional. Summed up:
as §3

Three molecules from ChEMBL document CHEMBL3877292, “Synthesis and evaluation of novel hybrids β-carboline-4-thiazolidinones as potential antitumor and antiviral agents” (Eur J Med Chem, 2016) can be followed below.

Molecules are shown by their SMILES. A value given as a limit tells only on which side of the number the result lay.

For orientation: EC50 means the concentration at which the effect is half-maximal. The term TGI denotes the concentration giving total growth inhibition. Usually GI50 stands for the concentration that inhibits growth by half. On to `CN(C)c1ccc(-c2nc(C(=O)N/N=C3/NC(=O)CS3)cc3c2[nH]c2ccccc23)cc1`, for which the Activity in series [1] was 11.9%; in [3], 34.7%; in series [4], 37%; in [5], 48.7%; in series [7], 3.6%; in [10], 38.7%. Further, the Activity in [11] came out at 40.5%; in series [13], 3.9%; in series [14] it was 31.8%; in series [15], 12.4%; in series [16] it was 2.3%; in [20], 36.6%. Besides, the values for the Activity in series [21] and in series [24] were 15.3% and 34.4%, respectively. In series [2], this molecule gave a concentration giving a half-maximal response (EC50) of 96.8 µM. Total growth inhibition in series [6] (TGI) required 13 µM. Also, the CC50 in [6] (read-out: LC50 (the source's name)) is 105 µM. Further, the CC50 at 48 h in series [8] was found to be 1740 µM. Besides, the concentration for 50% growth inhibition (GI50) in series [9] came to 1.44 µM; in [12], 0.48 µM; in series [18] it was 1.6 µM; in series [19], 2.93 µM; in series [22], 1.27 µM; in series [23] it was 5.04 µM. Moreover, the selectivity ratio in series [17] was 18.

For `COc1cc2c(c(OC)c1OC)-c1ccc(OC)c(=O)cc1[C@@H](NC(C)=O)CC2`, the Activity came to 9% in [25], 61.7% in [26], 11% in series [27] and 18.3% in series [28].

Take `O=C(NN1C(=O)CSC1c1ccccc1)c1cc2c([nH]c3ccccc32)c(-c2ccccc2)n1` (stereo unspecified): the GI50 in [29] is 80.4 µM; in series [9], greater than 100 µM; in series [30] it was 7.23 µM; in series [12] it was 18.4 µM; in series [31], 0.25 µM; in series [18], greater than 100 µM. The 50% growth inhibitory concentration (GI50) in [19] is 19.1 µM; in [22], 1.58 µM; in series [23] it was greater than 100 µM. Moreover, the EC50 in series [2] worked out at 2.15 µM. The molecule also yielded a CC50 at 48 h in series [8] of 506 µM. For the same molecule, in [17], the selectivity ratio came out at 235.
